{
  "source": "ChEMBL document CHEMBL3580604",
  "about": "“Flavonoids from Matteuccia struthiopteris and Their Anti-influenza Virus (H1N1) Activity” (J Nat Prod, 2015)",
  "key": {"[1]": {"target": "Neuraminidase (Influenza A virus) (UniProt B4URF0)", "sequence (B4URF0 as listed by the source)": "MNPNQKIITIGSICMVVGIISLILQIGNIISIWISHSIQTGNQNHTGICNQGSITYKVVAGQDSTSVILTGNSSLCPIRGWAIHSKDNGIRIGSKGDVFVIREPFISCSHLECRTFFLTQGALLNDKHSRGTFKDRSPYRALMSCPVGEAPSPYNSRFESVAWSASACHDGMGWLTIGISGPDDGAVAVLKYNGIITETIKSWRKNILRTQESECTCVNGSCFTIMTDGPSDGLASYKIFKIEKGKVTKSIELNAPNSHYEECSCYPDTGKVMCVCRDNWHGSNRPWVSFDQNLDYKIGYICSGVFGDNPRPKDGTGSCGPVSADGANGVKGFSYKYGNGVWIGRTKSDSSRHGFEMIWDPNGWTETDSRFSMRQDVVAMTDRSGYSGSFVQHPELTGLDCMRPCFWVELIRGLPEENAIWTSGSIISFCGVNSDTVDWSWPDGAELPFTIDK", "assay": "Inhibition of Influenza A virus A/PR/8/34 (H1N1) neuraminidase activity measured in infected MDCK cells using MUNANA as substrate assessed as fluorescence intensity after 48 hrs", "assay_type": "cell-based", "details": "Influenza A virus (A/Puerto Rico/8/1934(H1N1))", "procedure,_shortened": "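MDCK cells (2 × 10^4/well) infected with A/PR/8/34 at MOI 0.01, with samples (0.7–166 μM, DMEM with 1% DMSO) added at the same time. After 1 h at 37 °C the cells were washed and fresh sample-containing DMEM added for 48 h. Supernatant NA activity was read with MUNANA for 45 min at 37 °C (ex 355/em 485 nm). Triplicate runs; EC50 by linear extrapolation; ribavirin 0.8–200 μM control.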"}, "MDCK": {"test_system": "MDCK", "assay": "Cytotoxicity against MDCK cells assessed as cell viability after 72 hrs by MTT assay", "assay_type": "cell-based, Canis lupus familiaris", "details": "dog"}, "[2]": {"assay": "Selectivity index, ratio of cytotoxicity for MDCK cells to EC50 for Influenza A virus A/PR/8/34 (H1N1) neuraminidase activity", "assay_type": "toxicity, cell-based", "details": "dog, read-out: Selectivity Index", "procedure,_shortened": "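SI calculated as CC50/EC50, with CC50 from the 72 h MDCK AlamarBlue assay and EC50 from the MUNANA neuraminidase assay on supernatants of PR8-infected MDCK cells at 48 h.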"}},
  "note": "Activity calls are given as the source filed them. The rule behind the calls is not given here.",
  "data": [
    {"compound": "COC(=O)C(C)OC(O[C@H]1[C@H](Oc2c(-c3ccc(O)cc3)oc3cc(O[C@@H]4O[C@@H](C)[C@H](O)[C@@H](O)[C@H]4O)cc(O)c3c2=O)O[C@@H](C)[C@H](O)[C@H]1O)C(O)C(=O)OC", "note": "(stereo partly drawn)", "values": [
      {"measurement": "inhibition", "setting": "[1]", "value": "inactive"},
      {"measurement": "Activity", "setting": "MDCK", "value": "Non-toxic"}
    ]},
    {"compound": "C[C@@H]1O[C@@H](Oc2cc(O)c3c(=O)c(O[C@@H]4O[C@@H](C)[C@H](O)[C@@H](O)[C@H]4O[C@@H]4O[C@@H](C)[C@H](O)[C@@H](O)[C@H]4O)c(-c4ccc(O)cc4)oc3c2)[C@H](O)[C@H](O)[C@H]1O", "values": [
      {"measurement": "inhibition", "setting": "[1]", "value": "inactive"},
      {"measurement": "Activity", "setting": "MDCK", "value": "Non-toxic"}
    ]},
    {"compound": "COc1c(O)cc([C@@H]2CC(=O)c3c(O)c(C)c(O[C@@H]4O[C@H](CO)[C@@H](O)[C@H](O)[C@H]4O)c(C)c3O2)cc1O", "values": [
      {"measurement": "selectivity ratio", "setting": "[2]", "value": 34.4},
      {"measurement": "Activity", "setting": "MDCK", "value": "Non-toxic"}
    ]},
    {"compound": "COc1c(O)cc(C2CC(=O)c3c(O)c(C)c(O)c(C)c3O2)cc1O", "note": "(stereo not drawn)", "values": [
      {"measurement": "selectivity ratio", "setting": "[2]", "value": 3.1},
      {"measurement": "Activity", "setting": "MDCK", "value": "Non-toxic"}
    ]},
    {"compound": "O=c1c(O[C@@H]2O[C@H](CO)[C@@H](O)[C@H](O)[C@H]2O)c(-c2ccc(O)cc2)oc2cc(O)cc(O)c12", "note": "[ASTRAGALIN]", "values": [
      {"measurement": "selectivity ratio", "setting": "[2]", "value": 12.4},
      {"measurement": "Activity", "setting": "MDCK", "value": "Non-toxic"}
    ]},
    {"compound": "CC(=O)O[C@@H]1[C@@H](O)[C@@H](O[C@@H]2O[C@H](CO)[C@@H](O)[C@H](O)[C@H]2O)[C@H](Oc2c(-c3ccc(O)cc3)oc3cc(O[C@@H]4O[C@@H](C)[C@H](O)[C@@H](O)[C@H]4O)cc(O)c3c2=O)O[C@H]1C", "values": [
      {"measurement": "inhibition", "setting": "[1]", "value": "inactive"},
      {"measurement": "Activity", "setting": "MDCK", "value": "Non-toxic"}
    ]},
    {"compound": "COC(=O)C1(O)CC(C)OC1O[C@H]1[C@H](Oc2c(-c3ccc(O)cc3)oc3cc(O[C@@H]4O[C@@H](C)[C@H](O)[C@@H](O)[C@H]4O)cc(O)c3c2=O)O[C@@H](C)[C@H](O)[C@H]1O", "note": "(stereo partly drawn)", "values": [
      {"measurement": "inhibition", "setting": "[1]", "value": "inactive"},
      {"measurement": "Activity", "setting": "MDCK", "value": "Non-toxic"}
    ]},
    {"compound": "C[C@@H]1O[C@@H](Oc2cc(O)c3c(=O)c(O[C@@H]4O[C@@H](C)[C@H](O)[C@@H](O)[C@H]4O[C@@H]4O[C@H](CO)[C@@H](O)[C@@H](O)[C@H]4O)c(-c4ccc(O)cc4)oc3c2)[C@H](O)[C@H](O)[C@H]1O", "values": [
      {"measurement": "inhibition", "setting": "[1]", "value": "inactive"},
      {"measurement": "Activity", "setting": "MDCK", "value": "Non-toxic"}
    ]},
    {"compound": "CC(=O)O[C@@H]1[C@@H](O)[C@@H](O[C@@H]2O[C@H](CO)[C@@H](O)[C@@H](O)[C@H]2O)[C@H](Oc2c(-c3ccc(O)cc3)oc3cc(O[C@@H]4O[C@@H](C)[C@H](O)[C@@H](O)[C@H]4O)cc(O)c3c2=O)O[C@H]1C", "values": [
      {"measurement": "inhibition", "setting": "[1]", "value": "inactive"},
      {"measurement": "Activity", "setting": "MDCK", "value": "Non-toxic"}
    ]}
  ]
}
